ChEMBL document CHEMBL1126627, “Synthesis and anti-HIV evaluation of D4T and D4T 5'-monophosphate prodrugs” (J Med Chem, 1993)
Calls of active or inactive are those of the source. No cut-off for these calls is given here.

How the values were obtained:
CEM-c113 [1] = assay: Effective concentration that reduces HIV-induced cytopathic effect by 50% was determined by MTT assay.; format: functional, cell-based; conditions: Homo sapiens
Outline: (§1)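 CEM-Cl13 T-lymphoblastoid cells in RPMI 1640 with 5% heat-inactivated FCS at 37 °C, 5% CO2. Wells seeded with 10000 cells and given compound dilutions in triplicate (DMF stock diluted in water, at most 0.1% DMF final). Infected with HIV-1 LAV-Bru cell-free supernatant at 50-250 times the minimal infecting dose, cultured 7 days. MTT viability read at 540 nm. EC50 is the dose giving 50% protection from CPE. SI is IC50/EC50.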

[2] = Half-life estimated in human plasma; format: ADME
Outline: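 Compounds incubated in human plasma. Breakdown followed by TLC separation, and half-life estimated from this.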

[3] = molecular target: Human immunodeficiency virus type 1 reverse transcriptase (Human immunodeficiency virus 1) (UniProt Q72547); assay: Selectivity index expressed as ratio of IC50 (CEM-C113) to EC50 from RT assay
Outline: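 HIV-1 LAV-Bru cell-free supernatant used to infect CEM-Cl13 cells (10000/well, triplicate compound dilutions, 7-day culture). EC50 is 50% reduction of RT activity. SI is the ratio of the mock-infected MTT IC50 to this EC50.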

[4] = Selectivity index expressed as ratio of IC50 (CEM-C113) to EC50 from MTT assay; format: functional; outline: as §1
CEM-c113 [5] = assay: Antiviral activity measured in lymphocytic cell line (CEM-C113) infected with HIV-1 cell free supernatants; format: functional, cell-based; conditions: Homo sapiens; outline: as §1
[6] = Selectivity index expressed as ratio of IC50 (CEM-C113) to EC50 from MTT assay; inactive; format: functional; outline: as §1

| SMILES | half-life [2] [h] | Selectivity index [3] | IC50 (CEM-c113 [5]) [µM] | EC50 (CEM-c113 [1]) [µM] | Selectivity index [4] | Selectivity index [6] |
| --- | --- | --- | --- | --- | --- | --- |
| Cc1cn(C2C=CC(COP(=O)(OCCC#N)OCC3C=CC(n4cc(C)c(=O)[nH]c4=O)O3)O2)c(=O)[nH]c1=O (centres undefined) | 12 |  | 17 | 1 | 17 |  |
| Cc1cn([C@H]2C=C[C@@H](CO)O2)c(=O)[nH]c1=O [STAVUDINE] |  | 200 | 10 | 0.08 | 125 |  |
| Cc1cn(C2C=CC(COP(=O)(O)OCC3C=CC(n4cc(C)c(=O)[nH]c4=O)O3)O2)c(=O)[nH]c1=O (centres undefined) | > 24 | 2000 | 100 | 0.02 | 5000 |  |
| Cc1cn([C@H]2C[C@H](N=[N+]=[N-])[C@@H](CO)O2)c(=O)[nH]c1=O [ZIDOVUDINE] |  | 2000 | 20 | 0.006 | 3330 |  |

Now from value to molecule, other results behind:

| half-life [2] [h] | Selectivity index [3] | IC50 (CEM-c113 [5]) [µM] | SMILES | EC50 (CEM-c113 [1]) [µM] | Selectivity index [4] | Selectivity index [6] |
| --- | --- | --- | --- | --- | --- | --- |
| > 24 | 50 | 10 | CCCCCCCCCCCCCCCCOP(=O)(O)OCC1C=CC(n2cc(C)c(=O)[nH]c2=O)O1 (centres undefined) | 0.12 | 83 |  |
| > 24 |  | > 20 | CCCCCCCCCCCCCCCCNC(=O)OCC1C=CC(n2cc(C)c(=O)[nH]c2=O)O1 (centres undefined) | > 20 |  | inactive |
| > 24 |  | > 20 | CCCCCCCCCCCCCCCCOC(=O)OCC1C=CC(n2cc(C)c(=O)[nH]c2=O)O1 (centres undefined) | 0.3 | > 66 |  |
| 12 |  | 17 | CCCCCCCCCCCCCCCCOP(=O)(OCCC#N)OCC1C=CC(n2cc(C)c(=O)[nH]c2=O)O1 (centres undefined) | 4.3 | 4 |  |
| 4 | 50 | 4 | CCCCCCCCCCCCCCCC(=O)OCC1C=CC(n2cc(C)c(=O)[nH]c2=O)O1 (centres undefined) | 0.1 | 40 |  |
